{"source": "ChEMBL document CHEMBL3734720", "about": "“Synthesis of thiophene-thiosemicarbazone derivatives and evaluation of their in vitro and in vivo antitumor activities” (Eur J Med Chem, 2015)", "key": {"[1]": {"assay": "Antitumor activity against mouse EAT implanted in Balb/C mouse assessed as change in paw volume at 30 mg/kg, po administered on day 3 post tumor inoculation measured on day 9 by plethysmometer analysis (reference value: 95.5 +/- 5.2%)", "assay_type": "functional"}, "Mus musculus [2]": {"system": "Mus musculus", "assay": "Acute toxicity in Balb/C mouse assessed as adhesion of organs at 600 mg/kg, po", "assay_type": "organism-based", "details": "in vivo", "procedure,_shortened": "(§1)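 Fixed dose procedure following OECD guideline; Balb/C mice (20-35 g) fasted 16 h, groups of 5 given single oral doses stepwise at 600, 400 and 200 mgKg-1; survival and clinical signs of pain, suffering and impending death recorded per OECD guidance.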"}, "[3]": {"assay": "Antitumor activity against mouse EAT implanted in Balb/C mouse assessed as change in paw volume at 30 mg/kg, po administered on day 3 post tumor inoculation measured on day 3 by plethysmometer analysis (reference value: 40.2 +/- 7.0%)", "assay_type": "functional"}, "K562": {"system": "K562", "assay": "Antiproliferative activity against human K562 cells assessed as growth inhibition after 48 hrs by SRB assay", "assay_type": "functional", "details": "K562, 48 h", "procedure,_shortened": "(§2)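 Cells exposed 48 h at 37 °C, 5% CO2 to 0.25, 2.5, 25 and 250 µg/mL in DMSO/RPMI (final DMSO 0.1%); doxorubicin standard at 0.025–25 µg/mL. Plates fixed with 50% TCA before (T0) and after treatment; protein content read by sulforhodamine B at 540 nm. GI50 (µM) from nonlinear regression of concentration–response curves; triplicate.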"}, "[4]": {"assay": "Antitumor activity against mouse EAT implanted in Balb/C mouse assessed as change in paw volume at 100 mg/kg, po administered on day 3 post tumor inoculation measured on day 9 by plethysmometer analysis (reference value: 95.5 +/- 5.2%)", "assay_type": "functional"}, "[5]": {"assay": "Antitumor activity against mouse EAT implanted in Balb/C mouse assessed as change in paw volume at 300 mg/kg, po administered on day 3 post tumor inoculation measured on day 15 by plethysmometer analysis (reference value: 166.5 +/- 6.0%)", "assay_type": "functional"}, "786-0 [6]": {"system": "786-0", "assay": "Cell cycle arrest in human 786-0 cells assessed as accumulation at Sub G1 phase at 25 uM after 24 hrs by propidium iodide based flow cytometric analysis (reference value: 3.0 +/- 0.7%)", "assay_type": "functional"}, "[7]": {"assay": "Acute toxicity in Balb/C mouse assessed as survival rate at 400 mg/kg, po", "assay_type": "organism-based", "details": "in vivo", "procedure,_shortened": "as §1"}, "[8]": {"assay": "Antiproliferative activity against human UACC62 cells assessed as growth inhibition after 48 hrs by SRB assay", "assay_type": "functional", "details": "UACC-62, 48 h", "procedure,_shortened": "as §2"}, "[9]": {"assay": "Acute toxicity in Balb/C mouse assessed as survival rate at 600 mg/kg, po", "assay_type": "organism-based", "details": "in vivo", "procedure,_shortened": "as §1"}, "Mus musculus [10]": {"system": "Mus musculus", "assay": "Acute toxicity in Balb/C mouse assessed as pain, suffering and impending death at 200 to 400 mg/kg, po", "assay_type": "organism-based", "details": "in vivo", "procedure,_shortened": "as §1"}, "[11]": {"assay": "Antitumor activity against mouse EAT implanted in Balb/C mouse assessed as change in paw volume at 100 mg/kg, po administered on day 3 post tumor inoculation measured on day 15 by plethysmometer analysis (reference value: 166.5 +/- 6.0%)", "assay_type": "functional"}, "[12]": {"assay": "Acute toxicity in Balb/C mouse assessed as survival rate at 200 mg/kg, po", "assay_type": "organism-based", "details": "in vivo", "procedure,_shortened": "as §1"}, "786-0 [13]": {"system": "786-0", "assay": "Cytotoxicity against human 786-0 cells assessed as compound concentration required to inhibit total growth after 24 hrs by SRB assay", "assay_type": "functional", "details": "786-0, 24 h", "procedure,_shortened": "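786-0 cells treated 24 h with 25, 50, 100 and 200 µM; growth measured by sulforhodamine B staining. Concentration giving total growth inhibition (TGI) calculated from the concentration–response data.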"}, "[14]": {"assay": "Antitumor activity against mouse EAT implanted in Balb/C mouse assessed as change in paw volume at 300 mg/kg, po administered on day 3 post tumor inoculation measured on day 6 by plethysmometer analysis (reference value: 86.1 +/- 5.7%)", "assay_type": "functional"}, "HT-29": {"system": "HT-29", "assay": "Antiproliferative activity against human HT-29 cells assessed as growth inhibition after 48 hrs by SRB assay", "assay_type": "functional", "details": "HT-29, 48 h", "procedure,_shortened": "as §2"}, "[15]": {"assay": "Antitumor activity against mouse EAT implanted in Balb/C mouse assessed as change in paw volume at 100 mg/kg, po administered on day 3 post tumor inoculation measured on day 6 by plethysmometer analysis (reference value: 86.1 +/- 5.7%)", "assay_type": "functional"}, "MCF7": {"system": "MCF7", "assay": "Antiproliferative activity against human MCF7 cells assessed as growth inhibition after 48 hrs by SRB assay", "assay_type": "functional", "details": "MCF7, 48 h", "procedure,_shortened": "as §2"}, "[16]": {"assay": "Antitumor activity against mouse EAT implanted in Balb/C mouse assessed as change in paw volume at 30 mg/kg, po administered on day 3 post tumor inoculation measured on day 6 by plethysmometer analysis (reference value: 86.1 +/- 5.7%)", "assay_type": "functional"}, "[17]": {"assay": "Antitumor activity against mouse EAT implanted in Balb/C mouse assessed as change in paw volume at 100 mg/kg, po administered on day 3 post tumor inoculation measured on day 12 by plethysmometer analysis (reference value: 125.5 +/- 7.5%)", "assay_type": "functional"}, "786-0 [18]": {"system": "786-0", "assay": "Induction of cell death in human 786-0 cells assessed as phosphatidylserine externalization at 50 uM after 24 hrs by annexin V/7-amino-actinomycin D double staining based flow cytometric analysis (reference value: 3.8 +/- 0.5%)", "assay_type": "functional"}, "[19]": {"assay": "Antitumor activity against mouse EAT implanted in Balb/C mouse assessed as change in paw volume at 30 mg/kg, po administered on day 3 post tumor inoculation measured on day 15 by plethysmometer analysis (reference value: 166.5 +/- 6.0%)", "assay_type": "functional"}, "[20]": {"assay": "Antiproliferative activity against human PC3 cells assessed as growth inhibition after 48 hrs by SRB assay", "assay_type": "functional", "details": "PC-3, 48 h", "procedure,_shortened": "as §2"}, "786-0 [21]": {"system": "786-0", "assay": "Cytotoxicity against human 786-0 cells assessed as compound concentration required to cause 50% cell death after 24 hrs by SRB assay", "assay_type": "functional", "details": "786-0, 24 h, read-out: LC50 (the source's name)", "procedure,_shortened": "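786-0 cells exposed 24 h to 25, 50, 100 and 200 µM; growth measured by sulforhodamine B staining of TCA-fixed cells (540 nm) with time-zero plate; LC50 (50% cell death) and TGI derived by non-linear regression.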"}, "U-251": {"system": "U-251", "assay": "Antiproliferative activity against human U251 cells assessed as growth inhibition after 48 hrs by SRB assay", "assay_type": "functional", "details": "U-251, 48 h", "procedure,_shortened": "as §2"}, "786-0 [22]": {"system": "786-0", "assay": "Cell cycle arrest in human 786-0 cells assessed as accumulation at S phase at 25 uM after 24 hrs by propidium iodide based flow cytometric analysis (reference value: 14.6 +/- 1.3%)", "assay_type": "functional"}, "[23]": {"assay": "Antitumor activity against mouse EAT implanted in Balb/C mouse assessed as change in paw volume at 30 mg/kg, po administered on day 3 post tumor inoculation measured on day 12 by plethysmometer analysis (reference value: 125.5 +/- 7.5%)", "assay_type": "functional"}, "[24]": {"assay": "Antiproliferative activity against human NCI-ADR-RES cells assessed as growth inhibition after 48 hrs by SRB assay", "assay_type": "functional", "procedure,_shortened": "as §2"}, "786-0 [25]": {"system": "786-0", "assay": "Induction of cell death in human 786-0 cells assessed as phosphatidylserine externalization at 50 uM after 18 hrs by annexin V/7-amino-actinomycin D double staining based flow cytometric analysis (reference value: 7.2 +/- 1.4%)", "assay_type": "functional"}, "786-0 [26]": {"system": "786-0", "assay": "Induction of cell death in human 786-0 cells assessed as loss of cell membrane integrity at 50 uM after 24 hrs by annexin V/7-amino-actinomycin D double staining based flow cytometric analysis (reference value: 3.6+/- 0.8%)", "assay_type": "functional"}}, "data": [{"smiles": "S=C(N/N=C/c1cccs1)Nc1ccc(Br)cc1", "values": [{"measurement": "Activity", "setting": "[1]", "value": 57.1, "unit": "%"}, {"measurement": "Activity", "setting": "Mus musculus [2]", "value": "Toxic"}, {"measurement": "Activity", "setting": "[3]", "value": 26.8, "unit": "%"}, {"measurement": "GI50", "setting": "K562", "value": "> 100", "unit": "µM"}, {"measurement": "Activity", "setting": "[4]", "value": 73.7, "unit": "%"}, {"measurement": "Activity", "setting": "[5]", "value": 106, "unit": "%"}, {"measurement": "Activity", "setting": "786-0 [6]", "value": 5.4, "unit": "%"}, {"measurement": "survival", "setting": "[7]", "value": 100, "unit": "%"}, {"measurement": "GI50", "setting": "[8]", "value": 71.1, "unit": "µM"}, {"measurement": "survival", "setting": "[9]", "value": 100, "unit": "%"}, {"measurement": "Activity", "setting": "Mus musculus [10]", "value": "Non-toxic"}, {"measurement": "Activity", "setting": "[11]", "value": 118.6, "unit": "%"}, {"measurement": "survival", "setting": "[12]", "value": 100, "unit": "%"}, {"measurement": "TGI", "setting": "786-0 [13]", "value": 28, "unit": "µM"}, {"measurement": "Activity", "setting": "[14]", "value": 75.1, "unit": "%"}, {"measurement": "GI50", "setting": "HT-29", "value": 17.7, "unit": "µM"}, {"measurement": "Activity", "setting": "[15]", "value": 78.1, "unit": "%"}, {"measurement": "GI50", "setting": "MCF7", "value": "< 0.74", "unit": "µM"}, {"measurement": "Activity", "setting": "[16]", "value": 60.6, "unit": "%"}, {"measurement": "Activity", "setting": "[17]", "value": 75.8, "unit": "%"}, {"measurement": "Activity", "setting": "786-0 [18]", "value": 21.9, "unit": "%"}, {"measurement": "Activity", "setting": "[19]", "value": 82, "unit": "%"}, {"measurement": "GI50", "setting": "[20]", "value": 79.4, "unit": "µM"}, {"measurement": "CC50", "setting": "786-0 [21]", "value": 91.8, "unit": "µM"}, {"measurement": "GI50", "setting": "U-251", "value": 4.2, "unit": "µM"}, {"measurement": "Activity", "setting": "786-0 [22]", "value": 13.9, "unit": "%"}, {"measurement": "Activity", "setting": "[23]", "value": 36.3, "unit": "%"}, {"measurement": "GI50", "setting": "[24]", "value": 1.7, "unit": "µM"}, {"measurement": "Activity", "setting": "786-0 [25]", "value": 15.5, "unit": "%"}, {"measurement": "Activity", "setting": "786-0 [26]", "value": 35.7, "unit": "%"}]}]}
